One block for each compound: values may come before it.
Tests used:
[1] = biological target: T1, Adenosine receptor A1 (Rattus norvegicus) (UniProt P25099); assay: Percent displacement against Adenosine A1 receptor in rat brain membranes using [3H]PIA at 10e-4 M; format: cell membranes
T1 sequence (whole entry): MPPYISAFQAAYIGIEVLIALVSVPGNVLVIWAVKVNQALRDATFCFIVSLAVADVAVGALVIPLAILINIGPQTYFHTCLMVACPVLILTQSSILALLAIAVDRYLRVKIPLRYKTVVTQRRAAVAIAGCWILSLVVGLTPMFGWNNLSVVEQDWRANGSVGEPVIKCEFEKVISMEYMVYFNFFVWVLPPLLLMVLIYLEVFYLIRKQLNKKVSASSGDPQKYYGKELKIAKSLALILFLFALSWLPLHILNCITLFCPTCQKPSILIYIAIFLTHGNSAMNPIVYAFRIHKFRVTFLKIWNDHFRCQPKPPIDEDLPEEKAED

[2] = biological target: T2, Adenosine A2 receptor (Rattus norvegicus) (UniProt P29276+P30543); assay: Percent displacement at 10e-4 M against Adenosine A2 receptor in rat striatal membranes using [3H]-CGS- 21680; format: cell membranes; conditions: Striatum, Membrane
Method in brief: (§1)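 Rat striatal membranes, prepared with adenosine deaminase (3 units/mL) including a 30 min, 30 °C preincubation, ADA also present during radioligand incubation; [3H]CGS 21680 displacement. Test compounds from DMSO stocks, final DMSO ≤1%, at least five concentrations spanning 3 orders of magnitude.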

[3] = biological target: T3, Adenosine receptor A3 (Homo sapiens) (UniProt P0DMS8); assay: Binding affinity against human Adenosine A3 receptor in HEK293 cells using [125I]AB-MECA […]; format: cell-based
T3 sequence (whole entry): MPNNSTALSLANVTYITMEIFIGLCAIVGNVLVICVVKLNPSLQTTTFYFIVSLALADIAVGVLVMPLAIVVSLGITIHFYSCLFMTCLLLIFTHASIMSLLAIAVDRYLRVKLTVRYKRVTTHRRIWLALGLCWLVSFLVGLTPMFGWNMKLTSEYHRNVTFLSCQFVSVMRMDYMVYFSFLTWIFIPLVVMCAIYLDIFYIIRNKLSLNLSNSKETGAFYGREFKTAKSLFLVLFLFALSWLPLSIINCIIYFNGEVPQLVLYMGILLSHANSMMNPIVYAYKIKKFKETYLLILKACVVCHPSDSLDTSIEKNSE
Method in brief: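 Membranes of HEK-293 cells stably expressing human A3 receptor (0.3 mg protein/mL) in 50 mM Tris, 10 mM Mg2+, 1 mM EDTA, pH 8.0, with 0.3 nM [125I]AB-MECA final. Duplicate 1 h incubations at 25 °C, filtration over GF/B, gamma counting; nonspecific binding with 100 μM (R)-PIA; DMSO ≤1%.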

[4] = biological target: T1, Adenosine receptor A1 (Rattus norvegicus); assay: Percentage inhibition against Adenosine A1 receptor in rat brain membranes using [3H]-PIA; format: cell membranes; set-up: concentration or dose not given beside the values; conditions: concentration not given here
Adenosine A2 receptor = Adenosine A2 receptor (Rattus norvegicus, UniProt P29276+P30543); assay: Binding affinity at Adenosine A2 receptor in rat striatal membranes by [3H]-CGS- 21680 displacement.; format: cell membranes, Striatum, Membrane; method in brief: as §1
[5] = biological target: T2, Adenosine A2 receptor (Rattus norvegicus); assay: Percentage inhibition against Adenosine A2 receptor in rat striatal membranes using [3H]-CGS- 21680; format: cell membranes; conditions: Striatum, Membrane, concentration not given here; method in brief: as §1
Adenosine receptor A3 [6] = biological target: T4, Adenosine receptor A3 (Homo sapiens, UniProt P0DMS8); assay: Binding affinity against human adenosine A3 receptor in HEK293 cells using [125I]AB-MECA […] radioligand.; format: cell-based
T4 sequence (P0DMS8 whole entry): T3 sequence (whole entry)

Adenosine receptor A1 = biological target: T5, Adenosine receptor A1 (Rattus norvegicus, UniProt P25099); assay: Binding affinity at Adenosine A1 receptor in rat brain membranes by [3H]PIA displacement.; format: cell membranes
T5 sequence (P25099 whole entry): T1 sequence (whole entry)

[7] = test system: Adenosine A1 receptor (Rattus norvegicus) / A3 receptor (Homo sapiens); assay: Ratio of binding affinities between rA1 and human A3.
[8] = biological target: Adenylate cyclase type 2 (Rattus norvegicus) (UniProt P26769); assay: Percent inhibition against adenylyl cyclase was measured using IB-MECA […] at 10E-6; format: functional; conditions: concentration not given here
Adenylate cyclase type 2 (Rattus norvegicus), sequence (P26769 whole entry): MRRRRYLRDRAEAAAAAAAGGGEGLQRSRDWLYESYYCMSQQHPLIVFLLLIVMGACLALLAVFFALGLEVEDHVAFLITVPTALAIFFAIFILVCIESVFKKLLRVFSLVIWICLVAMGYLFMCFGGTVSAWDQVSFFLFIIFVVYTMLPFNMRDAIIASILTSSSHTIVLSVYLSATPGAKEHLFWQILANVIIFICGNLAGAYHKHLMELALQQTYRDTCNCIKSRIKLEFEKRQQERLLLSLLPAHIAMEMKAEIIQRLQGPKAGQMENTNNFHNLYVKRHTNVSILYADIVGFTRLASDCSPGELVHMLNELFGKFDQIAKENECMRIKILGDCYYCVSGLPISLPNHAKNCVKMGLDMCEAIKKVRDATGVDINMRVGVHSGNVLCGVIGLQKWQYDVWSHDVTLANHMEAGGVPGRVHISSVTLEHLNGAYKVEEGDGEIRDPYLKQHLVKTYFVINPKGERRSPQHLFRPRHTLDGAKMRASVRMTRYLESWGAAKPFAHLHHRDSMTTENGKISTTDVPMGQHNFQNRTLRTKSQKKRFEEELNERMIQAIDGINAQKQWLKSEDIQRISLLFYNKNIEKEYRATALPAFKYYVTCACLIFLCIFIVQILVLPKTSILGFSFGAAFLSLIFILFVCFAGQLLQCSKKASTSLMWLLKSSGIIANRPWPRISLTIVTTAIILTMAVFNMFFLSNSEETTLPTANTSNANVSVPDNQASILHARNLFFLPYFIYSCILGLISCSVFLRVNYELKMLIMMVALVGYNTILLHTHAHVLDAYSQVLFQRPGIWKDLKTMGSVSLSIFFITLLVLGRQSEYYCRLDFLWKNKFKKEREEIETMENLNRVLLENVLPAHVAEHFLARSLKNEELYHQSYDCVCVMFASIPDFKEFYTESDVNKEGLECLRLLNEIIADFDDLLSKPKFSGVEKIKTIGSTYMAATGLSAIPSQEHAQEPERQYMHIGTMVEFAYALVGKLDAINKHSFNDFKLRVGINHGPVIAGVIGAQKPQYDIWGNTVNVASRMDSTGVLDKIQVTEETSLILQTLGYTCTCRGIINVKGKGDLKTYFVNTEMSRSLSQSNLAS
Method in brief: (§2)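 Membranes from CHO cells stably expressing rat A3 receptor (grown in F-12, 10% FBS, 37 °C, 5% CO2); [α-32P]ATP added with 1 μM forskolin and papaverine as phosphodiesterase inhibitor.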

Adenosine receptor A3 [9] = biological target: T6, Adenosine receptor A3 (Rattus norvegicus, UniProt P28647); assay: (§3) Binding affinity for [125I]AB-MECA against rat Adenosine A3 receptor
T6 sequence (P28647 whole entry): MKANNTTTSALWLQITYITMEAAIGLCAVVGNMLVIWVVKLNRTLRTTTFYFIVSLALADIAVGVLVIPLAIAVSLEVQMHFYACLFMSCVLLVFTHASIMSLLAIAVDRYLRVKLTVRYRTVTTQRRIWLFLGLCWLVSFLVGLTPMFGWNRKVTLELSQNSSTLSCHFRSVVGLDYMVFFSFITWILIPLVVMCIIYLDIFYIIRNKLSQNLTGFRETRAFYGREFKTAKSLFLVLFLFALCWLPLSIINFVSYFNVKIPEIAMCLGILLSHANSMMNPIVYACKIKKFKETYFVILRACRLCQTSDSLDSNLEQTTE

[10] = biological target: Adenylate cyclase type 2 (Rattus norvegicus) (UniProt P26769); assay: Percent inhibition against adenylyl cyclase was measured using IB-MECA […] at 10E-7; format: functional; conditions: concentration not given here; method in brief: as §2
[11] = biological target: T7, Adenosine receptor A3 (Rattus norvegicus) (UniProt P28647); assay: as §3; conditions: concentration not given here
T7 sequence (whole entry): T6 sequence (P28647 whole entry)

[12] = biological target: T1, Adenosine receptor A1 (Rattus norvegicus); assay: Percent inhibition at 10e-4 M against Adenosine A1 receptor in rat brain membranes using [3H]-PIA; format: cell membranes
[13] = biological target: T2, Adenosine A2 receptor (Rattus norvegicus); assay: Percent inhibition against Adenosine A2 receptor in rat striatal membranes using [3H]-CGS- 21680; format: cell membranes; conditions: Striatum, Membrane, concentration not given here; method in brief: as §1

Displacement [1]: < 10%
Displacement [2]: < 10%
Displacement [3]: < 10%
Structure (SMILES): COc1c2ccoc2cc2oc(/C=C/C=C/c3ccccc3)cc(=O)c12

inhibition [4]: 28%
Displacement [2]: < 10%
Structure (SMILES): O=c1cc(-c2ccccc2)oc2ccc(Cl)cc12

Ki (Adenosine A2 receptor): 26.8 µM
Structure (SMILES): CCOc1ccc(-c2oc3cc(OCC)cc(OCC)c3c(=O)c2OCC)c(OCC)c1

inhibition [5]: 35%
Ki (Adenosine receptor A3 [6]): 42.8 µM
Ki (Adenosine receptor A1): 11.5 µM
Structure (SMILES): O=C1CC(c2ccc(O)cc2)Oc2ccccc21 (stereo unspecified) [4'-HYDROXY-FLAVANONE]

Displacement [1]: < 10%
Ratio [7]: > 4
Ki (Adenosine A2 receptor): 167 µM
Ki (Adenosine receptor A3 [6]): 45.5 µM
Structure (SMILES): CCOc1c2ccoc2cc2oc(/C=C/C=C/c3ccccc3)cc(=O)c12

Ki (Adenosine receptor A3 [6]): 48 µM
Structure (SMILES): O=c1ccnc2ccccn12

inhibition [8]: 19.1%
Ki (Adenosine receptor A3 [9]): 18.2 µM
Ki (Adenosine A2 receptor): 3.31 µM
inhibition [10]: 2.2%
Structure (SMILES): CCOc1cc(OCC)c2c(=O)c(OCC)c(-c3ccccc3)oc2c1

Ki (Adenosine receptor A3 [6]): 25 µM
Structure (SMILES): O=S(=O)(c1cccc2cnccc12)N1CCNCC1

Ki (Adenosine A2 receptor): 46.7 µM
Structure (SMILES): COc1ccc(-c2oc3cc(OC)cc(OC)c3c(=O)c2OC)c(OC)c1

Ratio [7]: 3.5
Structure (SMILES): CCCOc1cc(OCCC)c2c(=O)c(OCCC)c(-c3ccccc3)oc2c1

inhibition [11]: 43%
inhibition [8]: 39.2%
Displacement [12]: < 10%
Displacement [2]: < 10%
Ratio [7]: > 8
inhibition [10]: 25.9%
Structure (SMILES): COc1ccc2c(c1)C(=O)[C@H](O)[C@@H](/C=C/c1ccccc1)O2 (relative stereo)

Ki (Adenosine receptor A3 [6]): 28 µM
Structure (SMILES): Nc1nc2ncc(NCc3ccc(C(=O)NC(CCC(=O)O)C(=O)O)cc3)nc2c(=O)[nH]1 (stereo unspecified)

Ki (Adenosine receptor A3 [6]): 19 µM
Structure (SMILES): OCCN(CCO)C1=NC(N2CCCCC2)c2nc(N(CCO)CCO)nc(N3CCCCC3)c2N1 (stereo unspecified)

Displacement [1]: < 10%
Displacement [2]: < 10%
Ratio [7]: > 20
Ki (Adenosine receptor A3 [6]): 9.18 µM
Structure (SMILES): COc1c2ccoc2cc2oc(/C=N/c3ccccc3)cc(=O)c12

Ki (Adenosine A2 receptor): 3.45 µM
Structure (SMILES): O=c1cc(-c2ccccc2)oc2ccccc12 [FLAVONE]

Ki (Adenosine receptor A3 [6]): 13 µM
Structure (SMILES): CSc1sc(C(=O)NN)c2c1C=CCC2

Displacement [1]: < 10%
Displacement [2]: < 10%
Ratio [7]: > 40
Structure (SMILES): CCOc1ccc(-c2oc3cc(OCC)cc(O)c3c(=O)c2OCC)c(OCC)c1

Ki (Adenosine A2 receptor): 6.45 µM
Structure (SMILES): COc1cc(OC)c2c(=O)c(OC)c(-c3ccccc3)oc2c1

Ki (Adenosine A2 receptor): 17.6 µM
Structure (SMILES): O=C1CC(c2ccccc2O)Oc2ccccc21 (stereo unspecified) [2'-HYDROXY-FLAVANONE]

Displacement [2]: < 10%
inhibition ([3]; concentration not given here): 27%
Ratio [7]: < 1
Ki (Adenosine receptor A1): 91.9 µM
Structure (SMILES): O=C1c2ccccc2OC(c2ccccc2O)C1O (stereo unspecified)

Ki (Adenosine A2 receptor): 17.3 µM
Structure (SMILES): O=c1c(O)c(-c2ccc(O)cc2O)oc2cc(O)cc(O)c12 [MORIN]

Ki (Adenosine A2 receptor): 63.8 µM
Structure (SMILES): CCOc1cc(O)c2c(=O)c(OCC)c(-c3ccccc3)oc2c1

Displacement [1]: < 10%
Ratio [7]: > 2
inhibition [13]: 25%
Structure (SMILES): COc1c2ccoc2cc2oc(C=O)cc(=O)c12

inhibition [4]: 36%
Ki (Adenosine A2 receptor): 42.4 µM
Structure (SMILES): COc1c2ccoc2cc2oc(C)cc(=O)c12 [VISNAGIN]

inhibition [8]: 40.9%
Ki (Adenosine receptor A3 [9]): 12.3 µM
Ki (Adenosine A2 receptor): 33.8 µM
inhibition [10]: 21.2%
Structure (SMILES): CCOc1c2ccoc2cc2oc(/C=C/c3ccccc3)cc(=O)c12

Displacement [2]: < 10%
Ki (Adenosine receptor A3 [6]): 4.59 µM
Ki (Adenosine receptor A1): 9.09 µM
Structure (SMILES): COc1cc2oc(-c3ccc(O)cc3O)c(CC=C(C)C)c(=O)c2c(O)c1/C=C/C(C)C [ARTOCARPIN]

Displacement [2]: < 10%
Ratio [7]: 0.15
Structure (SMILES): COc1cc(OC)c(-c2oc3ccccc3c(=O)c2O)c(OC)c1

inhibition [4]: 15%
Ratio [7]: > 100
Ki (Adenosine A2 receptor): 54.5 µM
Ki (Adenosine receptor A3 [6]): 0.741 µM
Structure (SMILES): O=c1c(Cl)c(-c2ccccc2)oc2ccc(Cl)cc12

Ki (Adenosine A2 receptor): 0.966 µM
Structure (SMILES): O=c1c(O)c(-c2ccccc2)oc2cc(O)cc(O)c12 [GALANGIN]

Ki (Adenosine receptor A3 [6]): 22 µM
Structure (SMILES): OC12CCCCC1=Nc1ccccc12 (stereo unspecified)

Structure (SMILES): C=C1C(C)C2C(Cc3ccccc3)NC(=O)C23C(OC(C)=O)/C=C\C(C)(O)CC(C)C/C=C/C3C1O (stereo unspecified)
Ki (Adenosine receptor A3 [6]): 23 µM

Ratio [7]: 0.37
Ki (Adenosine A2 receptor): 11.5 µM
Structure (SMILES): COc1c2ccoc2cc2oc(/C=C/c3ccccc3)cc(=O)c12

Ki (Adenosine A2 receptor): 35.6 µM
Structure (SMILES): COc1cc(O)c2c(c1)OC(c1ccc(O)cc1)CC2=O (stereo unspecified)

inhibition [4]: 37%
Displacement [2]: < 10%
Ki (Adenosine receptor A3 [6]): 5.24 µM
Structure (SMILES): Cc1cc(C)c(-c2oc3ccc(Cl)cc3c(=O)c2Cl)c(C)c1

Ki (Adenosine A2 receptor): 25.1 µM
Ki (Adenosine receptor A3 [6]): 11.5 µM
Ki (Adenosine receptor A1): 2.48 µM
Structure (SMILES): O=c1c(Cl)c(-c2ccccc2)oc2ccccc12
